Reference: ChEMBL document CHEMBL4342493, “Design and Optimization of 3'-(Imidazo[1,2-a]pyrazin-3-yl)-[1,1'-biphenyl]-3-carboxamides as Selective DDR1 Inhibitors” (ACS Med Chem Lett, 2020)

How the values were obtained:
[1] = target: T1, Epithelial discoidin domain-containing receptor 1 (Homo sapiens, UniProt Q08345); test: Inhibition of human wild type partial length DDR1 (R565 to V876 residues) expressed in bacterial expression system assessed as residual enzyme activity at 200 nM after 1 hr by Kinomescan method relative to control
T1 sequence (Q08345 whole entry, the tested form may be a part): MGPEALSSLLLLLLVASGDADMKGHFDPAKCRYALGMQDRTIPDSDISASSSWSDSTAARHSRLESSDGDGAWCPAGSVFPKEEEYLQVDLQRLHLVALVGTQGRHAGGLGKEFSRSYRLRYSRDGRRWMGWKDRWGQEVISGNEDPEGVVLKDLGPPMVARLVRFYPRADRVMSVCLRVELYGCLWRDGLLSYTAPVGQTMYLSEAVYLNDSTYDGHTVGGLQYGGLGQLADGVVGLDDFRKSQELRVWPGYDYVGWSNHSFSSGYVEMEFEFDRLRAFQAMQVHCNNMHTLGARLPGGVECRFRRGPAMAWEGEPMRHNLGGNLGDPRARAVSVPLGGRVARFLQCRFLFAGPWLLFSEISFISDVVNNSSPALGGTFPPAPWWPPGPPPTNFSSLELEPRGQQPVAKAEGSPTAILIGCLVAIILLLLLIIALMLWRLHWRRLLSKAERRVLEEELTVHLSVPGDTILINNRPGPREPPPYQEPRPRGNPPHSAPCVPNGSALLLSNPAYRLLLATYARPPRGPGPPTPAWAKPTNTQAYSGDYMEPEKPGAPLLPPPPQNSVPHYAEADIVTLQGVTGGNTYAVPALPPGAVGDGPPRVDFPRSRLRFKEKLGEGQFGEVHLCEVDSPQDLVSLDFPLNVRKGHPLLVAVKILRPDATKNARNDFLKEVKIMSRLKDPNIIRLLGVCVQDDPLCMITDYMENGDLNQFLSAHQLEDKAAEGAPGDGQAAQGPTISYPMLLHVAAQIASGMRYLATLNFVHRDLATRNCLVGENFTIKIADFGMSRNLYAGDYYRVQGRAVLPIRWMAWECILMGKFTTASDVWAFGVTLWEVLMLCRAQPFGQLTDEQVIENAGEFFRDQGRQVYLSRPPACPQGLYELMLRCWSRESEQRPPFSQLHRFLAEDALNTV

[2] = target: T1, Epithelial discoidin domain-containing receptor 1; test: Binding affinity to wild type human partial length DDR1 (R565 to V876 residues) expressed in bacterial expression system after 1 hr by Kinomescan method
Method in brief: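 KINOMEscan binding; Kd determined for DDR1 and the off-target kinases DDR2, CAMK1D, CLK4 and TTK.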

Bcr/Abl fusion protein = Bcr/Abl fusion protein (Homo sapiens, UniProt P00519); test: Inhibition of human recombinant full length His-tagged Bcr-Abl expressed in baculovirus expression system using tyrosine-2 peptide as substrate after 1 hr in presence of […] ATP by FRET based Z'-LYTE assay
Sequence of Bcr/Abl fusion protein (P00519 whole entry, the tested form may be a part): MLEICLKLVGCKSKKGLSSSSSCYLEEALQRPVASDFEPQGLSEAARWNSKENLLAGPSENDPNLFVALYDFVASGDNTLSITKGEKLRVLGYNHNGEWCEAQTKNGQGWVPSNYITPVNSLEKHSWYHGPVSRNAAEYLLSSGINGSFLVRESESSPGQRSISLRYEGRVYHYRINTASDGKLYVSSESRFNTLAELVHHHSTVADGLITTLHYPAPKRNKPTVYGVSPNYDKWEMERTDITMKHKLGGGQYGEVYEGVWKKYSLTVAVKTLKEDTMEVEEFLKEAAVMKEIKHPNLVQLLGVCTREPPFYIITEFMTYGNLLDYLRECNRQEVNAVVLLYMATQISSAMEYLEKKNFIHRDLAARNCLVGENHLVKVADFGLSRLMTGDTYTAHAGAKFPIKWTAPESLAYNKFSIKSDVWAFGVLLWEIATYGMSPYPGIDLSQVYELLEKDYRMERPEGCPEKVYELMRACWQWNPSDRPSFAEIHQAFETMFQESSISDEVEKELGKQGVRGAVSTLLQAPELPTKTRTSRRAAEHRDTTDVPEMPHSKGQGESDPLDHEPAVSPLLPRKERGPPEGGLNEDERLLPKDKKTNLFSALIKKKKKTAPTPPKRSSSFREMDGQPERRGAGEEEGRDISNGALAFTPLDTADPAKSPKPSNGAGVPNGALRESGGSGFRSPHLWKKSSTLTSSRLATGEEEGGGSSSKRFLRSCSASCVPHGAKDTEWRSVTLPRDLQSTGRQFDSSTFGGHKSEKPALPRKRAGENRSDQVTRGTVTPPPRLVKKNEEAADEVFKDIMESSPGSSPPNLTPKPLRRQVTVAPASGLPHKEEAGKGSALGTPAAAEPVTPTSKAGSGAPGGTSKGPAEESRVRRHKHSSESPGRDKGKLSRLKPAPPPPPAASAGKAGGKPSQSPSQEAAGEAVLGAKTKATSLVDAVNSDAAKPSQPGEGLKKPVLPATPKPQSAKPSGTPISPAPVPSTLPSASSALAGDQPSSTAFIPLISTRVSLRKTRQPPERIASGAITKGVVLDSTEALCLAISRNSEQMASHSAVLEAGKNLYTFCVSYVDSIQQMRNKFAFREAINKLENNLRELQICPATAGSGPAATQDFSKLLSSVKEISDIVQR
Sequence of Bcr/Abl fusion protein (P11274 whole entry, further chain, the tested form may be a part): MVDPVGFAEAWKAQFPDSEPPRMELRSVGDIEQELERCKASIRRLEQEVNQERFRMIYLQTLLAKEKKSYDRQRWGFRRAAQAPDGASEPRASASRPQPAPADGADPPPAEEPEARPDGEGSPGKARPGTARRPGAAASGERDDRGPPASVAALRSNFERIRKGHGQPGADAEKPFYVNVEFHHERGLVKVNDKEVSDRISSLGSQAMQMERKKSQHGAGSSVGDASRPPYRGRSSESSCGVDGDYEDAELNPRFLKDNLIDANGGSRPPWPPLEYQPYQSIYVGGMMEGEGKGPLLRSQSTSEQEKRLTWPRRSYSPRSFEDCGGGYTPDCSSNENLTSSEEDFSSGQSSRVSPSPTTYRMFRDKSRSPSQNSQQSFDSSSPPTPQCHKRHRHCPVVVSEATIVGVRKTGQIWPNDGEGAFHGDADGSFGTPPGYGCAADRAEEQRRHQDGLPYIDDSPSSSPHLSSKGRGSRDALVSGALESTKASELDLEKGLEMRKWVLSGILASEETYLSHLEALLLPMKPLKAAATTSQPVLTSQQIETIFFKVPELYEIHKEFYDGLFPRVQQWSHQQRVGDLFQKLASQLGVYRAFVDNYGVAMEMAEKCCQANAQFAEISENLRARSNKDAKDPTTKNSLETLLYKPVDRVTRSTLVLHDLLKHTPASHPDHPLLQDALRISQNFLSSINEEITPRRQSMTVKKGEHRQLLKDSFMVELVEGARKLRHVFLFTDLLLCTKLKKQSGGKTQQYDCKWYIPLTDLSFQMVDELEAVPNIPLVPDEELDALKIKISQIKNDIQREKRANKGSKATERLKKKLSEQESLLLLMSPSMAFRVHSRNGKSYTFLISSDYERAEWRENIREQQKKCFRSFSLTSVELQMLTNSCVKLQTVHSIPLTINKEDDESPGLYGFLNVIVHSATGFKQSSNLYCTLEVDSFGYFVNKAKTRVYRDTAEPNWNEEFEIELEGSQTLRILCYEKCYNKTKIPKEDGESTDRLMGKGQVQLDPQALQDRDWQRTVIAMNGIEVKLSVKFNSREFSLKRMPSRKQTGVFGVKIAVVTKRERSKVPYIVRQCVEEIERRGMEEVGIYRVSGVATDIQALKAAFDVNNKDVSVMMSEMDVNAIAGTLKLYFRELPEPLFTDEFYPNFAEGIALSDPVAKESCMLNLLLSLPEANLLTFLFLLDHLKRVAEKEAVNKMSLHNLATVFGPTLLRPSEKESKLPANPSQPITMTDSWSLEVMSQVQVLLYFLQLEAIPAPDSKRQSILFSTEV
Method in brief: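 FRET-based Z′-Lyte kinase assay for Bcr-Abl; IC50 values are means of three independent experiments, variations <20%.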

NCI-H1299 [3] = test: Antiinvasive activity against human H1299 cells at 1.25 uM after 24 hrs by crystal violet staining based transwell assay relative to control; type: functional; details: NCI-H1299, 24 h
Method in brief: (§1)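 H1299 NSCLC cells; transwell invasion assay over 24 h with compound at 1.25, 2.5 and 5.0 μM; invasion expressed relative to blank control.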

[4] = target: T2, Dual specificity protein kinase TTK (Homo sapiens) (UniProt P33981); test: Inhibition of wild-type human partial length TTK (N505 to V798 residues) expressed in bacterial expression system assessed as enzyme residual activity at 200 nM after 1 hr by Kinomescan method relative to control
T2 sequence (whole entry): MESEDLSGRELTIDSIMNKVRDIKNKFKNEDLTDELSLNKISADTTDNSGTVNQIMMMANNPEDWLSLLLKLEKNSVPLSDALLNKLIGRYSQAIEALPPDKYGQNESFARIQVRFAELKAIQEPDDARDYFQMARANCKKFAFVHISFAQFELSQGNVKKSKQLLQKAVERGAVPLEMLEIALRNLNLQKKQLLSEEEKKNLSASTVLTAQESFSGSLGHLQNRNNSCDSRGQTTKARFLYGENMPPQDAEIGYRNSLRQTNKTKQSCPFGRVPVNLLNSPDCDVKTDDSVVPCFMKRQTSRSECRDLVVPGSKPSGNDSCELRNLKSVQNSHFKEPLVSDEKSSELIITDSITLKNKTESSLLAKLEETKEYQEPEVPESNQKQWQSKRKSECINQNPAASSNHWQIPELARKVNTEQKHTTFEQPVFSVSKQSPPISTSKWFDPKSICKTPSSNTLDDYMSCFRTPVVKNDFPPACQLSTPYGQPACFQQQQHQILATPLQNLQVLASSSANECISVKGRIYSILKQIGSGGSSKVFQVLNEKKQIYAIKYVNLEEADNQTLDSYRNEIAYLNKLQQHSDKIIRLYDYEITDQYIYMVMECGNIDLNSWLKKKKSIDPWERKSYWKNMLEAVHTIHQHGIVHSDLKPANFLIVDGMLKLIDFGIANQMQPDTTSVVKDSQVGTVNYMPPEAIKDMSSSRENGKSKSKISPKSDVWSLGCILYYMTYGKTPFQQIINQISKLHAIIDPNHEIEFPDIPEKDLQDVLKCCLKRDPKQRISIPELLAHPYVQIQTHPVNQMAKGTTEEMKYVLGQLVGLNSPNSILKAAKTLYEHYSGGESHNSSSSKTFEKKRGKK

[5] = target: T3, Discoidin domain-containing receptor 2 (Homo sapiens) (UniProt Q16832); test: Inhibition of wild type human partial length DDR2 (V555 to E855 residues) expressed in mammalian expression system assessed as residual enzyme activity at 200 nM after 1 hr by Kinomescan method relative to control
T3 sequence (whole entry): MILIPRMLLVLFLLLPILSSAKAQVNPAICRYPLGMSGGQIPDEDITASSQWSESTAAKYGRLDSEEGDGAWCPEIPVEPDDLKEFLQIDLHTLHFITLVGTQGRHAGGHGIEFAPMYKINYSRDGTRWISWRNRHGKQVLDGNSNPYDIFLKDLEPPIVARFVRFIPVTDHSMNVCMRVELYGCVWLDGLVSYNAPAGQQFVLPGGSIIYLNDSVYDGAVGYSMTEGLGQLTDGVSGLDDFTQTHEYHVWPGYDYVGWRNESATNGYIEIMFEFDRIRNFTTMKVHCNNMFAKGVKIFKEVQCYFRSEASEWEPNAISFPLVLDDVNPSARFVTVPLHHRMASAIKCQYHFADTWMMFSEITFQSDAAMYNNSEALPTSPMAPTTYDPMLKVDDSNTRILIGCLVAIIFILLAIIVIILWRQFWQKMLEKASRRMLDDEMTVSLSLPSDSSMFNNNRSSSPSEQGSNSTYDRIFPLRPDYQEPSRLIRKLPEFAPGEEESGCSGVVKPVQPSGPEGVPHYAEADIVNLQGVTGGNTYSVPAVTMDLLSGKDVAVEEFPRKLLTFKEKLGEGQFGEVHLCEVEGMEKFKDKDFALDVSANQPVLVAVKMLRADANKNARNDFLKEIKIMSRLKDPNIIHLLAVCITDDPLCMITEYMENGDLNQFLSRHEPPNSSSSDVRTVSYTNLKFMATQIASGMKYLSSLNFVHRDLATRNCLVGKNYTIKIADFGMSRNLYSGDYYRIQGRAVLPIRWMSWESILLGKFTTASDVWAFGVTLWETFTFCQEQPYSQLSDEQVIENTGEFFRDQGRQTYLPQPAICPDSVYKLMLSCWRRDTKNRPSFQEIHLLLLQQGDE

NCI-H1299 [6] = test: Antiinvasive activity against human H1299 cells at 2.5 uM after 24 hrs by crystal violet staining based transwell assay relative to control; type: functional; details: NCI-H1299, 24 h; method in brief: as §1
[7] = target: Calcium/calmodulin-dependent protein kinase type 1D (Homo sapiens, UniProt Q8IU85); test: Inhibition of wild-type human partial length CAMK1D (M1 to K299 residues) expressed in bacterial expression system assessed as residual enzyme activity at 200 nM after 1 hr by Kinomescan method relative to control
Sequence of Calcium/calmodulin-dependent protein kinase type 1D (Q8IU85 whole entry, looked up, the tested form may be a part): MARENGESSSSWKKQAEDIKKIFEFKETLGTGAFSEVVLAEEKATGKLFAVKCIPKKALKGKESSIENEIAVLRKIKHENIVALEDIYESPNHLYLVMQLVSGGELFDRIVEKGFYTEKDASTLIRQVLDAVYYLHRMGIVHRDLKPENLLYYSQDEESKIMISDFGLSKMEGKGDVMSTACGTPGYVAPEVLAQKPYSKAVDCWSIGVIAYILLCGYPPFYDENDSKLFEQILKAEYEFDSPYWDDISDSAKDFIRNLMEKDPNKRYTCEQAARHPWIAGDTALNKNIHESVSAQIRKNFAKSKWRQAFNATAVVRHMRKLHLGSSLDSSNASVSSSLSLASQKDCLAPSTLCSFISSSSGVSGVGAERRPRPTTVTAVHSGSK

NCI-H1299 [8] = test: Antimigratory activity against human H1299 cells assessed as reduction in wound closure at 5 uM after 24 hrs by bright field microscopic based wound healing assay relative to control; type: functional; details: NCI-H1299, 24 h
Method in brief: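 Wound healing (scratch) migration assay in H1299 cells at 1.25, 2.5 and 5.0 μM; wound closure compared with blank control groups.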

Homo sapiens = organism: Homo sapiens; test: Selectivity index, ratio of IC50 for human recombinant full length His-tagged Bcr-Abl expressed in baculovirus expression system using tyrosine-2 peptide as substrate after 1 hr in presence of […] ATP by FRET based Z'-LYTE assay to IC50 for recombinant human GST-tagged DDR1 catalytic domain (440 to 876 residues) expressed in baculovirus expression system using Fluorescein-poly GAT as substrate incubated for 1 hr in presence of ATP by LanthaScreen Eu kinase assay
Method in brief: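 Ratio of Bcr-Abl IC50 to DDR1 IC50. Bcr-Abl was measured by FRET-based Z′-Lyte assay and DDR1 by LanthaScreen Eu kinase assay. Each IC50 is the mean of three independent experiments, with variation <20%.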

Activity [1]: 0%
Kd [2]: 7.8 nM
IC50 (Bcr/Abl fusion protein): > 10000 nM
Activity [4]: 0%
Activity [5]: 15%
Activity [7]: 0.9%
Ratio IC50 (Homo sapiens): 420
SMILES: CCc1ccc(C(=O)Nc2cc(F)cc(C(F)(F)F)c2)cc1-c1cc(C)cc(-c2cnc3cnccn23)c1
inhibition at 1.25 µM (NCI-H1299 [3]): 17%
inhibition at 2.5 µM (NCI-H1299 [6]): 50%
inhibition at 5 µM (NCI-H1299 [8]): 84%
